Data published in article PMC2192647 (The Journal of Cell Biology, 2000).
Entries after “also recorded” stand apart in the source; their conditions may differ. Read-outs that look alike come from different tables or passages of the source.

How the values were obtained:
Human keratinocytes [1] = test: Keratinocyte migration after wounding; assay type: cell-based; settings: for Keratinocyte migration into wound area: 3 d, antibody No. 425 10 μg/ml, AG1478 30 nM, OSU8-1 1 μM; for Block of migration relative to the control: 10 μM, Fig. 6 b
Method in brief: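 Human keratinocytes grown on type I collagen-coated dishes or 6-well plates. At subconfluency, switched to BHE-free medium and scraped with a wide silicone rubber scraper. Washed once to remove floating cells, then re-fed BHE-free medium with or without test compound, antibody No. 425 (10 μg/ml), AG1478 (30 nM), or test compound plus HB-EGF (20 ng/ml). Cultured 3 d at 37°C.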

Human keratinocytes [2] = test: Keratinocyte growth; assay type: cell-based; settings: 3 d
Method in brief: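 Human keratinocytes kept in supplemented MCDB153. Seeded at 10^5 cells/well in 6-well plates and grown 3 d with or without test compound (1 μM), EGFR neutralizing antibody No. 425 (10 μg/ml) or AG1478 (30 nM). Values are averages of triplicate experiments.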

EGFR = test: Wound-induced EGFR tyrosine phosphorylation in cultured keratinocytes; assay type: cell-based, human; settings: wounded keratinocytes
Method in brief: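 Keratinocytes grown 72 h on collagen-coated 10-cm dishes (5 × 10^5/dish). Starved 2 h in BHE-free medium ± test compound (1 μM), cycloheximide (50 μM) or HB-EGF neutralizing antibody No. 197 (10 μg/ml). Tip-scrape wounded, incubated set times at 37°C. Lysates in Triton/vanadate buffer; EGFR immunoprecipitated overnight at 4°C with protein A-Sepharose. Run on 6% SDS-PAGE, PVDF-blotted, probed, ABC/ECL detection.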

AP-tag TGF-α [3] = test: TPA-inducible shedding of AP-tag TGF-α in CHO transfectants; assay type: cell-based, human; settings: 60 nM TPA; for Percent inhibition at 1 μM TGF-α: 1 μM inhibitor, CHO transfectants
MMP-9 = MMP-9 (Homo sapiens, UniProt P14780); test: MMP-9 inhibition; assay type: biochemical; settings: read-out: IC50 MMP-9
MMP-3 = MMP-3 (Homo sapiens, UniProt P08254); test: MMP-3 inhibition; assay type: biochemical; settings: read-out: IC50 MMP-3
MMP-1 = biological target: T1, MMP-1 (Homo sapiens, UniProt P03956); test: MMP-1 inhibition; assay type: biochemical
T1 sequence (P03956 100-469): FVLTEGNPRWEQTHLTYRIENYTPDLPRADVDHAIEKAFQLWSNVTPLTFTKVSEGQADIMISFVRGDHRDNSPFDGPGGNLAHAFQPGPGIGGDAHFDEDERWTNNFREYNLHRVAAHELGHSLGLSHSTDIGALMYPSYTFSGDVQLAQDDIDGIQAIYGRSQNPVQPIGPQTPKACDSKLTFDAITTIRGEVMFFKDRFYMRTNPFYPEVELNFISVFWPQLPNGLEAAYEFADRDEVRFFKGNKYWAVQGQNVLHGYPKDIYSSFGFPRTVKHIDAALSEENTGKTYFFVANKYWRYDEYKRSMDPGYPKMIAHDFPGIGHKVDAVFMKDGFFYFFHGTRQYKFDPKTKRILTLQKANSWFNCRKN

AP-tag HB-EGF [4] = test: TPA-inducible shedding of AP-tag HB-EGF in CHO transfectants; assay type: cell-based, human; settings: 60 nM TPA
keratinocytes [5] = test: Keratinocyte migration assay in a Boyden chamber; assay type: cell-based, human
Method in brief: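 Keratinocytes grown 72 h on collagen-coated dishes, detached with trypsin-EDTA for ≤1 min, resuspended at 10^5 cells/ml. Samples placed in bottom wells of a 48-well Boyden chamber: recombinant HB-EGF, or serially diluted 48-h wounded-culture conditioned medium, with test compound added top or bottom. Collagen-coated 8-μm polycarbonate membrane; 50 μl cells per top well. Ran 4 h at 37°C. Migrated cells fixed, hematoxylin-stained, counted microscopically.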

AP-tag TGF-α [6] = test: Wound-induced shedding of AP-tag TGF-α in HaCat transfectants; assay type: cell-based, human; settings: 1 μM, 60 min after wounding
AP-tag AR [7] = test: Wound-induced shedding of AP-tag AR in HaCat transfectants; assay type: cell-based, human; settings: 1 μM, 60 min after wounding
AP-tag HB-EGF [8] = test: Wound-induced shedding of AP-tag HB-EGF in HaCat transfectants; assay type: cell-based, human; settings: 1 μM, 60 min after wounding
AP-tag AR [9] = test: TPA-inducible shedding of AP-tag AR in CHO transfectants; assay type: cell-based, human; settings: 60 nM TPA
[10] = test system: wild-type HB-EGF, TGF-α, and AR; test: TPA-inducible shedding of wild-type ligands in CHO transfectants; assay type: cell-based, human; settings: 10 μM, Fig. 2 b
Method in brief: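 CHO cells stably expressing untagged HB-EGF, AR or TGF-α, seeded at 2 × 10^5/6-cm dish, grown 24 h in Ham's F12/10% FCS. Surface-biotinylated with 0.1 mg/ml sulfo-NHS-biotin, 15 min on ice. Preincubated ±10 μM test compound for 10 min, then 30 min at 37°C with TPA plus compound. Ligands immunoprecipitated with specific antibodies and protein A; SDS-PAGE/Western blot, avidin-HRP/ECL detection.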

EGFR ligands = test: Release of soluble EGFR ligands from wounded keratinocytes; assay type: cell-based, human; settings: 1 μM
Method in brief: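 Subconfluent keratinocytes in BHE-free medium tip-scraped in cross-stripes 5 mm apart, washed, then re-fed with or without test compound. Conditioned media collected at several times (37°C). Media added to EP170.7 cells (2 × 10^4/well) for 36 h, then [3H]thymidine (1 μCi/well) for 6 h; DNA incorporation measured. HB-EGF neutralised by preincubating with antibody No. 197 (10 μg/ml final). Four independent experiments.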

keratinocytes [11] = test: Juxtacrine growth factor assay; assay type: cell-based, human; settings: 1 μM, Fig. 7 a
Method in brief: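 Keratinocytes plated at 10^5 cells/well and grown 12 h. Soluble HB-EGF/AR stripped by washing in medium containing 2 M NaCl. Cells fixed in 5% buffered formalin for 5 min, then washed in RPMI 1640/10% FCS. EP170.7 cells (10^5/well) added with [3H]thymidine for 6 h. Thymidine incorporation into EP170.7 DNA measured. Averages of triplicate experiments.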

[12] = test system: plasminogen-deficient mice; settings: plasminogen-deficient mice ref Lund et al. 1999; cited from earlier work
BALB/c mice = test: In vivo wound assay, full-thickness wounds in mice; settings: HB-EGF 5 μg/ml in addition to 10 mM OSU8-1, day 6
Method in brief: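 Female BALB/c mice, 8 wk old, housed singly, anaesthetised with diethylether. Two 6-mm full-thickness punch wounds on the back, left open. Each wound received 500 μl daily for 5 d. One side got vehicle (1.5% carboxymethylcellulose in sterile PBS). The other got 10 mM test compound (n = 10) or test compound plus 5 μg/ml HB-EGF (n = 5). Wounds excised day 6, formalin-fixed, sectioned anterior-posterior, anti-cytokeratin stained.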

Sequence of MMP-9 (P14780 94-707, species assumed): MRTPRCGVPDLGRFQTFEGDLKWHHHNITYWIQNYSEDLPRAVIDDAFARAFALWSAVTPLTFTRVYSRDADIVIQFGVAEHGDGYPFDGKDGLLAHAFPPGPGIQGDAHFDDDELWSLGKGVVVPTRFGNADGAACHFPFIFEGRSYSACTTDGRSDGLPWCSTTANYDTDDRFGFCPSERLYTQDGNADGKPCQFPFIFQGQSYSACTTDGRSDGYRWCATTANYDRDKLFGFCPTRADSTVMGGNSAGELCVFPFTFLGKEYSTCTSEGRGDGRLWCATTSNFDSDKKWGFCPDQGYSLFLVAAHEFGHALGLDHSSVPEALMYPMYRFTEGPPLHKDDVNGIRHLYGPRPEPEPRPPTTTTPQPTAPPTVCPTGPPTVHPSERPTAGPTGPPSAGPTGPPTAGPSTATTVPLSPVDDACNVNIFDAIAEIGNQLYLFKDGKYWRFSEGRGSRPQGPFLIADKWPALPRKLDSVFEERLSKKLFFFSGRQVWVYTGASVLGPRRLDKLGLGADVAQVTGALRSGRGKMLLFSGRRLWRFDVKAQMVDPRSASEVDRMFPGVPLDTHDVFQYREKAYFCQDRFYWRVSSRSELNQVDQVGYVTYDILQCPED
Sequence of MMP-3 (P08254 100-477, species assumed): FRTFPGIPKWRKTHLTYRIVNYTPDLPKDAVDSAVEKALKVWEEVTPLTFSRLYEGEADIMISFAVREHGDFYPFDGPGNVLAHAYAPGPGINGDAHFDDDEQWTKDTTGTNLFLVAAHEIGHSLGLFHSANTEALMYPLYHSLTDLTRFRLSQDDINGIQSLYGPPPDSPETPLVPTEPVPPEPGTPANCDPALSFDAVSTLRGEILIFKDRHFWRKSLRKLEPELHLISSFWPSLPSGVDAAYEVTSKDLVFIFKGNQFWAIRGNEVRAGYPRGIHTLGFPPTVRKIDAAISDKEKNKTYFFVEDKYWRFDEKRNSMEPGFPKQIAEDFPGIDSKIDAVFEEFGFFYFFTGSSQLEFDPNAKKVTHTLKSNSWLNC

## COc1cc2ncnc(Nc3cccc(Cl)c3)c2cc1OC [AG1478, reference compound]
Human keratinocytes [1]
  Keratinocyte migration into wound area: suppressed
Human keratinocytes [2]; antibody No. 425 10 μg/ml, AG1478 30 nM
  Proliferation, % of the control: 10–15 % of the control

## C[C@@H]1C[C@@H]([C@H](O)CC2CC(=O)NC(=O)C2)C(=O)[C@@H](C)C1 [Cycloheximide, cycloheximide]
EGFR; 50 μM
  EGFR activation induced by wounding: failed to abrogate; also recorded: did not abrogate

## CNC(=O)[C@H](Cc1cccc2ccccc12)NC(=O)[C@@H](CC(=O)NO)CC(C)C [OSU7-6, [4-(N-hydroxyamino)-2R-isobutylsuccinyl]-L-3-(1-naphthyl)-alanine-N-methylamide]
AP-tag TGF-α [3]; 30 min
  Percent inhibition at 1 μM TGF-α: 5%
MMP-9
  IC50: 0.4 nM
Human keratinocytes [1]
  Block of migration relative to the control: ~70%
MMP-3
  IC50: 2 nM
MMP-1; read-out: IC50 MMP-1
  IC50: 0.35 nM

## CNC(=O)[C@H](Cc1cccc2c1CCCC2)NC(=O)[C@H](CC(C)C)[C@H](C)C(=O)NO [OSU8-1, [4-(N-hydroxyamino)-2R-isobutyl-3S-methylsuccinyl]-L-3-(5,6,7,8-tetra-hydro-1-naphthyl)alanine-N-methylamide]
AP-tag TGF-α [3]; 1 μM, Fig. 2 a
  Block of shedding of AP-tag TGF-α: partially blocked
AP-tag TGF-α [3]; 10 μM, Fig. 2 a
  Block of TPA-inducible shedding of AP-tag TGF-α: significantly blocked
EGFR; 1 μM
  EGFR activation after wounding: abrogated completely
AP-tag HB-EGF [4]; 1 μM, Fig. 2 a
  Block of shedding of AP-tag HB-EGF: markedly blocked
AP-tag HB-EGF [4]; 10 μM, Fig. 2 a
  Block of TPA-inducible shedding of AP-tag HB-EGF: significantly blocked
MMP-9
  IC50: 0.3 nM
Keratinocytes [5]; 48-h conditioned medium of wounded keratinocytes, 1 μM OSU8-1, Fig. 7 d
  Fold less potent at promoting migration: conditioned medium collected in the presence of OSU8-1: ~30 fold
Keratinocytes [5]; various concentrations of OSU8-1 added to the conditioned medium, Fig. 7 e
  Effect on migration of keratinocytes induced by conditioned medium: no effect
Human keratinocytes [1]
  Keratinocyte migration into wound area: significantly suppressed
AP-tag TGF-α [6]
  Effect on wound-induced AP-tag TGF-α shedding: no effect
AP-tag AR [7]
  Inhibition of wound-induced shedding of AP-tag AR: effective at inhibiting
AP-tag HB-EGF [8]
  Inhibition of wound-induced shedding of AP-tag HB-EGF: effective at inhibiting
MMP-3
  IC50: 2.9 nM
AP-tag AR [9]; 1 μM inhibitor, 30 min, CHO transfectants
  Percent inhibition at 1 μM AR: 70%
AP-tag AR [9]; 1 μM, Fig. 2 a
  Block of shedding of AP-tag AR: markedly blocked
AP-tag AR [9]; 10 μM, Fig. 2 a
  Block of TPA-inducible shedding of AP-tag AR: significantly blocked
[10]
  TPA-inducible shedding of wild-type HB-EGF, TGF-α, and AR: abrogation
MMP-1; read-out: IC50 MMP-1
  IC50: 0.3 nM
MMP-1; read-out: IC50s for all three MMPs, range across MMP-1, MMP-3 and MMP-9
  IC50: 0.3 to 2.9 nM
Human keratinocytes [2]; 1 μM, Fig. 7 b
  Inhibition of cell growth: ~50%
EGFR ligands
  Release of EGFR ligands after wounding: abrogated completely
Keratinocytes [11]
  Juxtacrine growth activity of keratinocytes: slightly upregulated

## COc1ccc(S(=O)(=O)N2Cc3cc(O)c(O)cc3CC2C(=O)NO)cc1 (centres unmarked) [OSU9-6, [6,7-dihydroxy-3-(N-hydroxycarbamoyl)-2-(4-methoxybenzenesulfonyl)-1,2,3,4-tetrahydroisoquinoline]]
AP-tag TGF-α [3]; 30 min
  Percent inhibition at 1 μM TGF-α: 5%
Human keratinocytes [1]
  Block of migration relative to the control: ~70%

## CCCCCCCCCCCCCC(=O)O[C@@H]1[C@@H](C)[C@@]2(O)[C@@H](C=C(CO)C[C@]3(O)C(=O)C(C)=C[C@@H]23)[C@@H]2C(C)(C)[C@]12OC(C)=O [TPA, 12-O-tetradecanoylphorbol-13-acetate, reference compound]
AP-tag TGF-α [3]; 30 min
  Induction of shedding of AP-tag TGF-α: induced the shedding
AP-tag HB-EGF [4]; 30 min
  Induction of shedding of AP-tag HB-EGF: induced the shedding
AP-tag AR [9]; 30 min
  Induction of shedding of AP-tag AR: less effective

## CNC(=O)[C@H](Cc1c[nH]c2ccccc12)NC(=O)[C@@H](CC(=O)NO)CC(C)C [galardin]
[12]
  Wound healing: completely arrested

B1: HB-EGF: human recombinant heparin-binding EGF-like growth factor, soluble form (protein, UniProt Q99075 63-148, looked up)
Heparin-binding EGF-like …: DLQEADLDLLRVTLSSKPQALATPNKEEHGKRKKKGKGLGKKRDPCLRKYKDFCIHGECKYVKELRAPSCICHPGYHGERCHGLSL
Keratinocytes [5]; recombinant HB-EGF, Boyden chamber, Fig. 7 c
  Concentration of maximal stimulation of keratinocyte migration: 10 ng/mL
BALB/c mice
  Keratinocyte migration and regeneration of the epidermis: completely restored
